Among the data in ChEMBL document CHEMBL4382263, “Spirostaphylotrichin X from a Marine-Derived Fungus as an Anti-influenza Agent Targeting RNA Polymerase PB2” (J Nat Prod, 2018) are Activity values, retold here.

Calls of active or inactive are those of the source. The calls are words filed in the database; no cut-off is given here.

In the experiment the test system is Influenza A virus. Put plainly: Antiviral activity against Influenza A virus H5N1 pseudovirus harboring IAV (A/Thailand/Kan353/2004(H5N1))-HA/IAV (A/Thailand/Kan353/2004(H5N1))-NA/HIV core plasmids infected in MDCK cells assessed as pseudovirus neutralization incubated for 30 mins with virus followed by viral infection and measured after 48 hrs by luciferase reporter gene assay. Type of experiment: functional, organism-based. The essentials:
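Pseudovirus incubated with varying compound concentrations for 30 min at 37 °C, then added to MDCK cells for 48 h. Lysates read for luciferase activity; VSV-G pseudovirus run as control.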
For orientation: In a reporter assay the amount or activity of a reporter protein is the signal.

For the molecule `CC/C=C1/C=CC(=O)[C@@H](O)[C@]12C(=O)N(OC)[C@@](C)(OC)[C@@H]2O`, the result was inactive.
